# Results collected from several papers.
# Cell line: Jurkat
# Read-out: cell growth or viability
Structure (SMILES),technique,time,endpoint,result
N#CCCC1=CC2C=CC=CC1C2C1CCCCC1=O (centres unmarked),flow cytometry,,IC50,75 nM
CCn1cc(-c2cccc(C(F)(F)F)c2)c2sc(C(=N)NC3CCS(=O)(=O)CC3)cc2c1=O,,7 days,EC50,3.64 µM
CCCCCCCCCCCCNC(=O)NCCCC[C@H](NS(C)(=O)=O)C(=O)N[C@H](C)C(=O)N[C@@H](CCCNC(=N)N)C(N)=O,MTT,72 h,EC50,25.4 to 40.8 µM
O=C1CCCCC1C1C2C=CC=CC1C(CCN1C(=O)c3ccccc3C1=O)=C2 (centres unmarked),flow cytometry,,IC50,26 nM
CCCON(Cc1ccc(C(=O)NO)cc1)C(=O)Nc1ccc(N(C)C)cc1,ATP luminescence,72 h,IC50,5220 nM
Cc1cc2c(cc1N1C(=O)c3cccc4c(CCCO)ccc(c34)C1=O)n(C)c(=O)n2C (racemic),resazurin,,GI50,3.9 µM
CCCCCCCCCCCCNC(=S)NCCCC[C@H](NS(C)(=O)=O)C(=O)N[C@H](C)C(=O)N[C@@H](CCCNC(=N)N)C(=O)N1CCOCC1,MTT,72 h,EC50,35.5 to 64.4 µM
CCOC(=O)CCC1=CC2C=CC=CC1C2C1CCCCC1=O (centres unmarked),flow cytometry,,IC50,48 nM
O=C(/C=C/C=C/c1ccc2c(c1)OCO2)N1CCCCC1,MTT,48 h,IC50,> 50 µg/mL
C[C@H](O)C(=O)CCCCCCC(=O)Nc1cccc(-c2cn(-c3ccccc3)nn2)c1,thymidine uptake,,IC50,2840 nM
Cc1cc(=O)n(C)c2cc(N3C(=O)CC[C@H](NS(=O)(=O)CC(C)C)[C@H]3c3ccc(Cl)cc3)ccc12,,7 days,EC50,10.5 µM
